Target: human GPR68 (Homo sapiens, UniProt Q15743)
Assay: GloSensor cAMP assay, proton-mediated Gs-cAMP production at human GPR68
Type: cell-based
Conditions: for Δ: difference of Log(αβ/KB) from that of 1; for Δ / −Log (KB) / Log (αβ/KB): human GPR68; for Log (α): affinity cooperativity; for Log (α) / Log (β): human GPR68, HEK293T, Gs-cAMP; for Log (α) / −Log (KB) / Log (αβ/KB) / Log (β): mean ± SEM; for −Log (KB): allosteric binding affinity from functional assay; for Log (αβ/KB): allosteric index; for Log (β): efficacy cooperativity
Procedure, shortened: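 HEK293T cells were transiently transfected with receptor and GloSensor cAMP plasmids, overnight (16–20 h). Cells were plated on poly-L-Lys in DMEM + 1% dFBS for 6–24 h, then loaded with 3.5 mM luciferin (HBSS, 20 mM TAPS, pH 8.40) for 1 h at 37 °C. Drug was applied in Ca/Mg-free HBSS pH buffers (MES 5.60–6.70, HEPES 6.80–8.20, TAPS 8.30–8.60) with 10 μM Ro 20-1724. Luminescence was read at 20–30 min.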

Chain of human GPR68 (Q15743 whole entry): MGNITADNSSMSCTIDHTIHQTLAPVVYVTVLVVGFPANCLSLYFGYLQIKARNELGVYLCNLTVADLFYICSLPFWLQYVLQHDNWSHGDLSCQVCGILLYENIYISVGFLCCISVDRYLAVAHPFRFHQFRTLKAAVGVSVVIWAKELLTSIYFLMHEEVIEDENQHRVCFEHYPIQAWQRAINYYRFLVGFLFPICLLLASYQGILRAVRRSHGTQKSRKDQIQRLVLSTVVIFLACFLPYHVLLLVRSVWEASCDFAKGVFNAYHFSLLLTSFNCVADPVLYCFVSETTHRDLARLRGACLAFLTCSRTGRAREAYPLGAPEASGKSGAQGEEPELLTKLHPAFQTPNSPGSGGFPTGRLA

| Compound | Kb [µM] | Δ | Log (α) | −Log (KB) | Log (αβ/KB) | Log (β) |
| --- | --- | --- | --- | --- | --- | --- |
| Nc1nc(NCc2ccc(F)cc2)nc(-c2c(F)cccc2CO)n1 [Compound 68, (2-(4-Amino-6-((4-fluorobenzyl)amino)-1,3,5-triazin-2-yl)-3-fluorophenyl)methanol] | 35.5 | 0.24 |  |  |  |  |
| Nc1nc(NCCc2ccccc2)nc(-c2c(F)cccc2CO)n1 [Compound 72, (2-(4-Amino-6-(phenethylamino)-1,3,5-triazin-2-yl)-3-fluorophenyl)methanol] | 9.12 | 0.82 |  |  |  |  |
| Nc1nc(NCCc2ccc(Oc3ccccc3)cc2)nc(-c2c(F)cccc2CO)n1 [Compound 75, (2-(4-Amino-6-((4-phenoxyphenethyl)amino)-1,3,5-triazin-2-yl)-3-fluorophenyl)methanol] | 8.91 | 0.82 |  |  |  |  |
| Nc1nc(NCc2ccccc2)nc(-c2c(Cl)cccc2CO)n1 [Compound 28, (2-(4-Amino-6-(benzylamino)-1,3,5-triazin-2-yl)-3-chlorophenyl)methanol] | 37.2 | 0.25 |  |  |  |  |
| Nc1nc(NCc2ccc(C(F)(F)F)cc2)nc(-c2ccccc2CO)n1 [Compound 49, (2-(4-Amino-6-((4-(trifluoromethyl)benzyl)amino)-1,3,5-triazin-2-yl)phenyl)methanol] | 9.33 | 0.79 |  |  |  |  |
| Nc1nc(NCc2ccccc2F)nc(-c2ccccc2CO)n1 [Compound 41, (2-(4-Amino-6-((2-fluorobenzyl)amino)-1,3,5-triazin-2-yl)-phenyl)methanol] | 53.7 | 0.25 |  |  |  |  |
| Nc1nc(NCc2ccccc2)nc(-c2cc(F)ccc2CO)n1 [Compound 24, (2-(4-Amino-6-(benzylamino)-1,3,5-triazin-2-yl)-4-fluorophenyl)-methanol] | 26.3 | 0.38 |  |  |  |  |
| Cc1cccc(CNc2nc(N)nc(-c3c(F)cccc3CO)n2)c1 [Compound 69, (2-(4-Amino-6-((3-methylbenzyl)amino)-1,3,5-triazin-2-yl)-3-fluorophenyl)methanol] | 36.3 | 0.11 |  |  |  |  |
| CCNc1nc(NCc2ccccc2)nc(-c2ccccc2CO)n1 [Compound 6, (2-(4-(Benzylamino)-6-(ethylamino)-1,3,5-triazin-2-yl)phenyl)-methanol] | 23.4 | 0.03 |  |  |  |  |
| CC(C)Oc1ccc(-c2nc(N)nc(NCc3ccccc3)n2)c(CO)c1 [Compound 38, (2-(4-Amino-6-(benzylamino)-1,3,5-triazin-2-yl)-5-isopropoxyphenyl)methanol] | 12.3 | 0.43 |  |  |  |  |
| Nc1nc(NCc2cccc(Cl)c2)nc(-c2ccccc2CO)n1 [Compound 45, (2-(4-Amino-6-((3-chlorobenzyl)amino)-1,3,5-triazin-2-yl)-phenyl)methanol] | 10.7 | 0.59 |  |  |  |  |
| Nc1nc(NCc2ccccc2)nc(-c2ccc(Cl)cc2CO)n1 [Compound 26, (2-(4-Amino-6-(benzylamino)-1,3,5-triazin-2-yl)-5-chlorophenyl)methanol] | 17.4 | 0.56 |  |  |  |  |
| Nc1nc(NCCCCc2ccc(Oc3ccccc3)cc2)nc(-c2ccccc2CO)n1 [Compound 66, (2-(4-Amino-6-((4-(4-phenoxyphenyl)butyl)amino)-1,3,5-triazin-2-yl)phenyl)methanol] | 15.5 | 0.62 |  |  |  |  |
| Nc1nc(NCc2ccccc2)nc(-c2ccccc2)n1 [Compound 13, N^2-Benzyl-6-phenyl-1,3,5-triazine-2,4-diamine] |  | Inactive | Inactive | Inactive | Inactive | Inactive |
| Nc1nc(NCc2ccc(F)cc2)nc(-c2ccccc2CO)n1 [Compound 43, (2-(4-Amino-6-((4-fluorobenzyl)amino)-1,3,5-triazin-2-yl)-phenyl)methanol] | 107 | 0.11 |  |  |  |  |
| COc1ccccc1CNc1nc(N)nc(-c2c(F)cccc2CO)n1 [Compound 70, (2-(4-Amino-6-((2-methoxybenzyl)amino)-1,3,5-triazin-2-yl)-3-fluorophenyl)methanol] | 77.6 | −0.19 |  |  |  |  |
| Nc1nc(NCCCc2ccc(Oc3ccccc3)cc2)nc(-c2ccccc2CO)n1 [Compound 65, (2-(4-Amino-6-((3-(4-phenoxyphenyl)propyl)amino)-1,3,5-triazin-2-yl)phenyl)methanol] | 21.4 | 0.53 |  |  |  |  |
| Nc1nc(NCc2ccccc2)nc(-c2ccc(F)cc2CO)n1 [Compound 23, (2-(4-Amino-6-(benzylamino)-1,3,5-triazin-2-yl)-5-fluorophenyl)-methanol] | 26.3 | 0.15 |  |  |  |  |
| Nc1nc(NCCCCc2ccccc2)nc(-c2c(F)cccc2CO)n1 [Compound 74, (2-(4-Amino-6-((4-phenylbutyl)amino)-1,3,5-triazin-2-yl)-3-fluorophenyl)methanol] | 91.2 | 0.03 |  |  |  |  |

| Compound | Kb [µM] | Δ | Log (α) | −Log (KB) | Log (αβ/KB) | Log (β) |
| --- | --- | --- | --- | --- | --- | --- |
| Cc1ccc(CNc2nc(N)nc(-c3ccccc3CO)n2)cc1 [Compound 52, (2-(4-Amino-6-((4-methylbenzyl)amino)-1,3,5-triazin-2-yl)-phenyl)methanol] | 41.7 | 0.29 |  |  |  |  |
| Nc1nc(NCCc2ccc(Oc3ccccc3)cc2)nc(-c2cc(Cl)ccc2CO)n1 [Compound 81, (2-(4-Amino-6-((4-phenoxyphenethyl)amino)-1,3,5-triazin-2-yl)-4-chlorophenyl)methanol] | 25.7 | 0.56 |  |  |  |  |
| Cc1ccccc1CNc1nc(N)nc(-c2ccccc2CO)n1 [Compound 50, (2-(4-Amino-6-((2-methylbenzyl)amino)-1,3,5-triazin-2-yl)-phenyl)methanol] | 20 | 0.26 |  |  |  |  |
| CNCc1ccccc1-c1nc(N)nc(NCc2ccccc2)n1 [Compound 19, N^2-Benzyl-6-(2-((methylamino)methyl)phenyl)-1,3,5-triazine-2,4-diamine] |  | Weak PAM | Weak PAM | Weak PAM | Weak PAM | Weak PAM |
| COc1ccccc1CNc1nc(N)nc(-c2ccccc2CO)n1 [Compound 53, (2-(4-Amino-6-((2-methoxybenzyl)amino)-1,3,5-triazin-2-yl)-phenyl)methanol] | 102 | −0.28 |  |  |  |  |
| Nc1nc(NCc2ccccc2)nc(-c2cc(Cl)ccc2CO)n1 [Compound 27, (2-(4-Amino-6-(benzylamino)-1,3,5-triazin-2-yl)-4-chlorophenyl)methanol] | 32.4 | 0.47 |  |  |  |  |
| CC(O)c1ccccc1-c1nc(N)nc(NCc2ccccc2)n1 (stereo not drawn) [Compound 16, 1-(2-(4-Amino-6-(benzylamino)-1,3,5-triazin-2-yl)phenyl)ethan-1-ol] |  | Weak PAM | Weak PAM | Weak PAM | Weak PAM | Weak PAM |
| COc1cccc(CNc2nc(N)nc(-c3ccccc3CO)n2)c1 [Compound 54, (2-(4-Amino-6-((3-methoxybenzyl)amino)-1,3,5-triazin-2-yl)-phenyl)methanol] | 77.6 | −0.09 |  |  |  |  |
| Nc1nc(Nc2ccccc2)nc(-c2ccccc2CO)n1 [Compound 60, (2-(4-Amino-6-(phenylamino)-1,3,5-triazin-2-yl)phenyl)-methanol] | 120 | −0.27 |  |  |  |  |
| CCOc1ccc(CNc2nc(N)nc(-c3ccccc3CO)n2)cc1 [Compound 56, (2-(4-Amino-6-((4-ethoxybenzyl)amino)-1,3,5-triazin-2-yl)-phenyl)methanol] | 17 | 0.26 |  |  |  |  |
| Nc1nc(NCc2ccccc2)nc(-c2c(F)cccc2CO)n1 [Compound 25, (2-(4-Amino-6-(benzylamino)-1,3,5-triazin-2-yl)-3-fluorophenyl)-methanol] | 204 | −0.12 |  |  |  |  |
| Nc1nc(NCCCCc2ccccc2)nc(-c2cc(Cl)ccc2CO)n1 [Compound 79, (2-(4-Amino-6-((4-phenylbutyl)amino)-1,3,5-triazin-2-yl)-4-chlorophenyl)methanol] | 10.5 | 0.83 |  |  |  |  |
| COc1ccc(CO)c(-c2nc(N)nc(NCc3ccccc3)n2)c1 [Compound 31, (2-(4-Amino-6-(benzylamino)-1,3,5-triazin-2-yl)-4-methoxyphenyl)methanol] | 102 | −0.54 |  |  |  |  |
| Nc1nc(NCCCc2ccccc2)nc(-c2c(F)cccc2CO)n1 [Compound 73, (2-(4-Amino-6-((3-phenylpropyl)amino)-1,3,5-triazin-2-yl)-3-fluorophenyl)methanol] | 33.9 | 0.36 |  |  |  |  |
| Nc1nc(NCCCc2ccc(Oc3ccccc3)cc2)nc(-c2c(F)cccc2CO)n1 [Compound 76, (2-(4-Amino-6-((3-(4-phenoxyphenyl)propyl)amino)-1,3,5-triazin-2-yl)-3-fluorophenyl)methanol] | 11.5 | 0.81 |  |  |  |  |
| CC(=O)c1ccccc1-c1nc(N)nc(NCc2ccccc2)n1 [Compound 15, 1-(2-(4-Amino-6-(benzylamino)-1,3,5-triazin-2-yl)phenyl)ethan-1-one] |  | Weak PAM | Weak PAM | Weak PAM | Weak PAM | Weak PAM |
| COc1ccc(CNc2nc(N)nc(-c3ccccc3CO)n2)cc1 [Compound 55] | 457 | −0.70 |  |  |  |  |
| Nc1nc(NCc2ccccc2F)nc(-c2c(F)cccc2CO)n1 [Compound 67, (2-(4-Amino-6-((2-fluorobenzyl)amino)-1,3,5-triazin-2-yl)-3-fluorophenyl)methanol] | 60.3 |  |  |  |  |  |
| Nc1nc(NCCCc2ccccc2)nc(-c2ccccc2CO)n1 [Compound 62] | 6.03 | 0.80 |  |  |  |  |

Source: publication PMC6923801 (Journal of medicinal chemistry, 2019)
